Test results: ChEMBL document CHEMBL1131213, “Novel euglycemic and hypolipidemic agents. 1” (J Med Chem, 1998)

How the values were obtained:
Mus musculus [1] = assay: Percent reduction in blood glucose is evaluated in db/db mice for euglycemic and hypolipidemic activities at a dose of 100 mg/kg
Mus musculus [2] = assay: Percent reduction in triglyceride (TG) after 9 days of dosing in db/db is evaluated in mice for euglycemic and hypolipidemic activities at a dose of 100 mg/kg
Mus musculus [3] = assay: Percent reduction in blood glucose is evaluated in db/db mice for euglycemic and hypolipidemic activities at a dose of 200 mg/kg
Mus musculus [4] = assay: Percent reduction in triglyceride (TG) after 9 days of dosing in db/db is evaluated in mice for euglycemic and hypolipidemic activities
Mus musculus [5] = assay: Percent reduction in blood glucose is evaluated in db/db mice for euglycemic and hypolipidemic activities at a dose of 10 mg/kg
Mus musculus [6] = assay: Percent reduction in triglyceride (TG) after 9 days of dosing in db/db is evaluated in mice for euglycemic and hypolipidemic activities at a dose of 10 mg/kg
Mus musculus [7] = assay: Percent reduction in triglyceride (TG) after 9 days of dosing in db/db is evaluated in mice for euglycemic and hypolipidemic activities at a dose of 200 mg/kg
[8] = Pharmacokinetic parameter [area under curve (AUC)] was evaluated at 10 mg/kg (p.o.) in Wistar rats; format: ADME, organism-based; parameters: dose 10 mg/kg, route oral; settings: rat, in vivo, po
How it was run: (§1)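 Wistar rats (175-200 g), fasted 12 h, water free, fed 3 h post-dose. Single 10 mg/kg oral dose as 0.5% CMC suspension. Orbital sinus blood taken at 0, 0.5, 1, 2, 3, 5, 8, 12 and 24 h. Plasma assayed by reverse-phase C18 HPLC with fluorescence detection. Noncompartmental analysis gave AUC0-∞, Kel, t1/2, Cmax and tmax.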

[9] = Pharmacokinetic parameter [Kel(1/h)] was evaluated at 10 mg/kg (p.o.) in Wistar rats; format: ADME, organism-based; parameters: dose 10 mg/kg, route oral; settings: rat, in vivo, po
How it was run: as §1

[10] = Pharmacokinetic parameter (Cmax) was evaluated at 10 mg/kg (p.o.) in Wistar rats; format: ADME, organism-based; parameters: dose 10 mg/kg, route oral; settings: rat, in vivo, po
How it was run: as §1

Rattus norvegicus [11] = assay: Tissue level at 10 mg/kg/po in wistar rats in blood; format: ADME, organism-based; settings: in vivo
How it was run: (§2)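 Wistar rats, two per drug, given 10 mg/kg orally and sacrificed at plasma tmax. Blood/plasma drawn just before sacrifice. Tissues perfused with phosphate buffer pH 5.8 and homogenized 1:4 in buffer. Drug measured by HPLC and reported as µg/g wet tissue. Ratios are tissue over plasma.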

Rattus norvegicus [12] = assay: Tissue level at 10 mg/kg/po in wistar rats in brown fat; format: ADME, organism-based; settings: in vivo
How it was run: as §2

Rattus norvegicus [13] = assay: Tissue level at 10 mg/kg/po in wistar rats in heart; format: ADME, organism-based; settings: in vivo
How it was run: as §2

Rattus norvegicus [14] = assay: Tissue level at 10 mg/kg/po in wistar rats in plasma; format: ADME, organism-based; settings: in vivo
How it was run: as §2

Rattus norvegicus [15] = assay: Tissue level at 10 mg/kg/po in wistar rats in skeletal muscle; format: ADME, organism-based; settings: in vivo
How it was run: as §2

Rattus norvegicus [16] = assay: Tissue level at 10 mg/kg/po in wistar rats in subcutaneous fat; format: ADME, organism-based; settings: in vivo
How it was run: as §2

[17] = Pharmacokinetic parameter (tmax(h)) was evaluated at 10 mg/kg (p.o.) in Wistar rats; format: ADME, organism-based; parameters: dose 10 mg/kg, route oral; settings: rat, in vivo, po
How it was run: as §1

[18] = Ratio between level in brown fat to that of the level in plasma; format: ADME
How it was run: as §2

[19] = Ratio between level in heart to that of the level in plasma; format: ADME
How it was run: as §2

[20] = Ratio between level in liver to that of the level in plasma; format: ADME, tissue-based
How it was run: as §2

[21] = Ratio between level in skeletal muscle to that of the level in plasma; format: ADME
How it was run: as §2

[22] = Ratio between level in subcutaneous fat to that of the level in plasma; format: ADME
How it was run: as §2

Rattus norvegicus [23] = assay: Tissue level at 10 mg/kg/po in wistar rats in liver; format: ADME, organism-based; settings: in vivo
How it was run: as §2

[24] = Pharmacokinetic parameter (half-life) was evaluated at 10 mg/kg (p.o.) in Wistar rats; format: ADME, organism-based; parameters: dose 10 mg/kg, route oral; settings: rat, in vivo, po
How it was run: as §1

[25] = Ratio between level in blood to that of the level in plasma; format: ADME
How it was run: as §2

[26] = Pharmacokinetic Parameter [Area under curve (AUC)] was evaluated at 10 mg/kg (p.o.) in Wistar rats; format: ADME, organism-based; parameters: dose 10 mg/kg, route oral; settings: rat, in vivo, po
How it was run: as §1

[27] = Pharmacokinetic Parameter [Kel(1/h)] was evaluated at 10 mg/kg (p.o.) in Wistar rats; format: ADME, organism-based; parameters: dose 10 mg/kg, route oral; settings: rat, in vivo, po
How it was run: as §1

[28] = Pharmacokinetic Parameter (Cmax) was evaluated at 10 mg/kg (p.o.) in Wistar rats; format: ADME, organism-based; parameters: dose 10 mg/kg, route oral; settings: rat, in vivo, po
How it was run: as §1

[29] = Pharmacokinetic Parameter [tmax(h)] was evaluated at 10 mg/kg (p.o.) in Wistar rats; format: ADME, organism-based; parameters: dose 10 mg/kg, route oral; settings: rat, in vivo, po
How it was run: as §1

[30] = Pharmacokinetic Parameter (half-life) was evaluated at 10 mg/kg (p.o.) in Wistar rats; format: ADME, organism-based; parameters: dose 10 mg/kg, route oral; settings: rat, in vivo, po
How it was run: as §1

## O=C1NC(=O)C(Cc2ccc(OCCn3c4ccccc4c4ccccc43)cc2)S1 (stereo unspecified)
Mus musculus [1]
  Reduction: 0%
Mus musculus [2]
  Reduction: 21%

## O=C1NC(=O)/C(=C/c2ccc(OCCn3ccc4ccccc43)cc2)S1
Mus musculus [3]
  Reduction: 33%
Mus musculus [4]
  Reduction: 37%

## CN(CCOc1ccc(/C=C2\SC(=O)NC2=O)cc1)c1ccccn1
Mus musculus [5]
  Reduction: 56%
Mus musculus [1]
  Reduction: 56%
Mus musculus [6]
  Reduction: 32%
Mus musculus [2]
  Reduction: 32%

## O=C1NC(=O)/C(=C/c2ccc(OCCN3CCc4ccccc43)cc2)S1
Mus musculus [3]
  Reduction: 61%
Mus musculus [7]
  Reduction: 83%

## O=C1NC(=O)/C(=C\c2ccc(OCCn3c4ccccc4c4ccccc43)cc2)S1
Mus musculus [1]
  Reduction: 0%
Mus musculus [2]
  Reduction: 44%

## Cc1c(C)n(CCOc2ccc(/C=C3\SC(=O)NC3=O)cc2)c2ccccc12
Mus musculus [3]
  Reduction: 40%
Mus musculus [7]
  Reduction: 2%

## O=C1NC(=O)C(Cc2ccc(OCCn3ccc4ccccc43)cc2)S1 (stereo unspecified)
[8]
  AUC: 129000 ng·h/mL
[9]
  k el: 6.94e-05 s⁻¹
[10]
  Cmax: 14500 ng/mL
Rattus norvegicus [11]
  Concentration: 7240 ng/mL
Rattus norvegicus [12]
  Concentration: 1.23 µg/g
Rattus norvegicus [13]
  Concentration: 2.45 µg/g
Rattus norvegicus [14]
  Concentration: 11800 ng/mL
Rattus norvegicus [15]
  Concentration: 0.85 µg/g
Rattus norvegicus [16]
  Concentration: 1.5 µg/g
[17]
  Tmax: 3.67 h
[18]
  Kp: 0.1
[19]
  Kp: 0.21
[20]
  Kp: 0.85
[21]
  Kp: 0.07
[22]
  Kp: 0.13
Rattus norvegicus [23]
  Concentration: 10.01 µg/g
[24]
  half-life: 3.28 h
[25]
  blood plasma ratio: 0.62
Mus musculus [1]
  Reduction: 74%
Mus musculus [2]
  Reduction: 77%

## O=C1NC(=O)/C(=C/c2ccc(OCCn3c(C(=O)O)cc4ccccc43)cc2)S1
Mus musculus [3]
  Reduction: 12%
Mus musculus [7]
  Reduction: 0%

## O=C1NC(=O)/C(=C/c2ccc(OCCn3ccc4cc(Cl)ccc43)cc2)S1
Mus musculus [3]
  Reduction: 39%
Mus musculus [7]
  Reduction: 11%

## O=C1NC(=O)C(Cc2ccc(OCCN3CCc4ccccc43)cc2)S1 (stereo unspecified)
Mus musculus [3]
  Reduction: 33%
Mus musculus [7]
  Reduction: 79%

## COC(=O)C(N)Cc1cn(CCOc2ccc(/C=C3\SC(=O)NC3=O)cc2)c2ccccc12 (stereo unspecified)
Mus musculus [1]
  Reduction: 27%
Mus musculus [2]
  Reduction: 64%

## CCOC(=O)c1cc2ccccc2n1CCOc1ccc(/C=C2\SC(=O)NC2=O)cc1
Mus musculus [3]
  Reduction: 0%
Mus musculus [7]
  Reduction: 13%

## O=C1NC(=O)/C(=C/c2ccc(OCCn3cnc4ccccc43)cc2)S1
Mus musculus [3]
  Reduction: 33%
Mus musculus [7]
  Reduction: 76%

## O=C1NC(=O)/C(=C/c2ccc(OCCn3ccc4cccnc43)cc2)S1
Mus musculus [3]
  Reduction: 36%
Mus musculus [7]
  Reduction: 79%

## O=C1NC(=O)/C(=C/c2ccc(OCCn3ccnc3)cc2)S1
Mus musculus [3]
  Reduction: 13%
Mus musculus [7]
  Reduction: 72%

## O=C1NC(=O)C(Cc2ccc(OCCn3ccc4cccnc43)cc2)S1 (stereo unspecified)
Mus musculus [3]
  Reduction: 33%
Mus musculus [7]
  Reduction: 74%

## Cc1cc2ccccc2n1CCOc1ccc(/C=C2\SC(=O)NC2=O)cc1
Mus musculus [3]
  Reduction: 16%
Mus musculus [7]
  Reduction: 41%

## CN(CCOc1ccc(CC2SC(=O)NC2=O)cc1)c1ccccn1.O=C(O)/C=C\C(=O)O (stereo unspecified) [ROSIGLITAZONE MALEATE]
[26]
  AUC: 59200 ng·h/mL
[27]
  k el: 0.0002 s⁻¹
[28]
  Cmax: 29400 ng/mL
Rattus norvegicus [11]
  Concentration: 13800 ng/mL
Rattus norvegicus [12]
  Concentration: 2.1 µg/g
Rattus norvegicus [13]
  Concentration: 1.63 µg/g
Rattus norvegicus [14]
  Concentration: 27200 ng/mL
Rattus norvegicus [15]
  Concentration: 0.87 µg/g
Rattus norvegicus [16]
  Concentration: 14.32 µg/g
[29]
  Tmax: 0.5 h
[30]
  half-life: 1.02 h
[18]
  Kp: 0.08
[19]
  Kp: 0.06
[20]
  Kp: 0.4
[21]
  Kp: 0.03
[22]
  Kp: 0.53
Rattus norvegicus [23]
  Concentration: 10.9 µg/g
[25]
  blood plasma ratio: 0.51
Mus musculus [5]
  Reduction: 55%
Mus musculus [4]
  Reduction: 37%

## CN(CCOc1ccc(CC2SC(=O)NC2=O)cc1)c1ccccn1 (stereo unspecified) [ROSIGLITAZONE]
Mus musculus [5]
  Reduction: 100%
Mus musculus [1]
  Reduction: 71%
Mus musculus [3]
  Reduction: 67%
Mus musculus [6]
  Reduction: 46%
Mus musculus [2]
  Reduction: 46%
Mus musculus [7]
  Reduction: 55%

## Cc1c(C)c2c(c(C)c1O)CCC(C)(COc1ccc(CC3SC(=O)NC3=O)cc1)O2 (stereo unspecified) [TROGLITAZONE]
Mus musculus [5]
  Reduction: 41%
